Source: paper PMC5075014 (Medicinal Chemistry Research, 2016)

Tested on: MCF-7 (human breast cancer) cell line
Assay: WST-1 assay, anticancer activity, breast cancer MCF-7
Assay type: cell-based
Conditions: MCF-7 cell line
Method in brief: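 Cells were grown at 37 °C under 5 % CO2 and seeded at 1 × 10^4 cells/well in DMEM with 10 % FCS, streptomycin and penicillin. They were exposed to the test compound at 0–100 μg/mL for 72 h, then given WST-1 for 1 h. Absorbance was read at 450 nm against a background control, with a 600 nm reference. Values are means of at least two independent experiments run in triplicate.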

CN(C)CCCN1c2ccccc2Sc2cccnc21 [Prothipendyl, 10-dimethylaminopropyl-1-azaphenothiazine]
times less active than the most active diazaphenothiazines: 5-6 times
